Consider 5 compounds from article PMC7261135 (Journal of medicinal chemistry, 2020).

A short description of series [1]: ex vivo biodistribution of [^18F]15. Conditions: male Sprague Dawley rats. In kind it is in vivo.
Series [2] deals with T1, mGluR4 (Rattus norvegicus, UniProt P31423). The series is described as follows: PET imaging of [^18F]15, baseline. Conditions: rats. It counts as in vivo, Sprague Dawley rats.
Series [3] deals with T2, mGluR4 (Homo sapiens, UniProt Q14833). Nature of the series: competitive binding assay with [^3H]4 in mGluR4 transfected CHO cells.
Series [4] is described as follows: liver microsomal stability. In kind it is in vitro ADME, rat.
Series [5] can be described thus: Log D7.4, scaled-down shake flask method using [^18F]15. To be noted: octanol/phosphate buffer, pH 7.4. It counts as physicochemical. In outline: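 Radiolabelled test compound (74 kBq) was partitioned between octanol and pH 7.4 phosphate buffer, vortexed 2 min and centrifuged 2 min, and both phases were sampled. An octanol aliquot went into fresh octanol/buffer and the cycle was repeated to give six sets. Gamma counting; Log D = log(octanol counts × 10 / buffer counts).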

Series [6] in a line: in vitro plasma stability. It counts as in vitro ADME. Conditions: rat plasma (rat serum). Put shortly: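 Test compound incubated in rat serum, with diltiazem run alongside as assay QC control.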
Series [7] has as its target T2, mGluR4. Nature of the series: mGluR4 Gi fold shift assay. It counts as cell-based. Put shortly: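 Split-luciferase GloSensor cAMP biosensor read-out of Gi-coupled mGluR4 signalling. L-SOP concentration-response curves were run with test compound at 3.0 μM and the leftward shift measured; efficacy given relative to glutamate maximum. Data from NIMH PDSP, averaged over at least three independent determinations run in triplicate.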

The nature of series [8]: solution stability at pH 5.0, 7.4, 9.4. In kind it is physicochemical.
Series [9] has as its target T1, mGluR4. Nature of the series: PET blocking studies of [^18F]15 binding. It counts as in vivo, Sprague Dawley rats. To be noted: rats. Put shortly:
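Male Sprague Dawley rats under isoflurane/nitrous oxide (1.0–1.5% isoflurane) with a tail-vein catheter. Blocker 1, 2 or 3 mg/kg in saline with 10% DMSO, 5% Tween-20, 85% PBS, given 1 min before iv tracer (18–34 MBq). Dynamic PET 60 min, CT for attenuation correction, MLEM reconstruction. Regional time-activity curves; blocking as percent change from baseline scans.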

Setting [10] is: rat liver microsomes with NADPH.

Where two headings read alike, the source gives them in different places.

T2 sequence (Q14833 33-912): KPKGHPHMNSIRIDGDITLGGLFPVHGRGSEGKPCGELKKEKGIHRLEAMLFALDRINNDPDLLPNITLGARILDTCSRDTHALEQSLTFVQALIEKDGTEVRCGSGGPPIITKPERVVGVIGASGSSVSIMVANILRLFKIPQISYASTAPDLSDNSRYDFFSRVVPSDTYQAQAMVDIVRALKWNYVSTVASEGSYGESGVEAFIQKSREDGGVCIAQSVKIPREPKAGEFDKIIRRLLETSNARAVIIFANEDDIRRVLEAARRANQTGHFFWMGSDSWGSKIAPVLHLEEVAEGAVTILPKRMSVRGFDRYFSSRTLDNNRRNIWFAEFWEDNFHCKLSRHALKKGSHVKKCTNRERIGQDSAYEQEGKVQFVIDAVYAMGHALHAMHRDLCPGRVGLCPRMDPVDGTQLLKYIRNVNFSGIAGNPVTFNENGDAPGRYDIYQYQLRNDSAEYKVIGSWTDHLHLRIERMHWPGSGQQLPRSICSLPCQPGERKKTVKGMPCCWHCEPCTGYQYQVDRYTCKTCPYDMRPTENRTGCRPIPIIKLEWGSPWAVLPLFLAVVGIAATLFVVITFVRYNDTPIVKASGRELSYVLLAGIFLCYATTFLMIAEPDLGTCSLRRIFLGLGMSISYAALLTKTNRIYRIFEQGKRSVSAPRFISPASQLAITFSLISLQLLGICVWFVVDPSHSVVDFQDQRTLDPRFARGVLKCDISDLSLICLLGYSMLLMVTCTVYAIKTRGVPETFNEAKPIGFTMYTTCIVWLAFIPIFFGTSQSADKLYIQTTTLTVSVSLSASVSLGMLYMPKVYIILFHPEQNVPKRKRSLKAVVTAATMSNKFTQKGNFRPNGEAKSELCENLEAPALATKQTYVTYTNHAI
T1 sequence (P31423 33-912): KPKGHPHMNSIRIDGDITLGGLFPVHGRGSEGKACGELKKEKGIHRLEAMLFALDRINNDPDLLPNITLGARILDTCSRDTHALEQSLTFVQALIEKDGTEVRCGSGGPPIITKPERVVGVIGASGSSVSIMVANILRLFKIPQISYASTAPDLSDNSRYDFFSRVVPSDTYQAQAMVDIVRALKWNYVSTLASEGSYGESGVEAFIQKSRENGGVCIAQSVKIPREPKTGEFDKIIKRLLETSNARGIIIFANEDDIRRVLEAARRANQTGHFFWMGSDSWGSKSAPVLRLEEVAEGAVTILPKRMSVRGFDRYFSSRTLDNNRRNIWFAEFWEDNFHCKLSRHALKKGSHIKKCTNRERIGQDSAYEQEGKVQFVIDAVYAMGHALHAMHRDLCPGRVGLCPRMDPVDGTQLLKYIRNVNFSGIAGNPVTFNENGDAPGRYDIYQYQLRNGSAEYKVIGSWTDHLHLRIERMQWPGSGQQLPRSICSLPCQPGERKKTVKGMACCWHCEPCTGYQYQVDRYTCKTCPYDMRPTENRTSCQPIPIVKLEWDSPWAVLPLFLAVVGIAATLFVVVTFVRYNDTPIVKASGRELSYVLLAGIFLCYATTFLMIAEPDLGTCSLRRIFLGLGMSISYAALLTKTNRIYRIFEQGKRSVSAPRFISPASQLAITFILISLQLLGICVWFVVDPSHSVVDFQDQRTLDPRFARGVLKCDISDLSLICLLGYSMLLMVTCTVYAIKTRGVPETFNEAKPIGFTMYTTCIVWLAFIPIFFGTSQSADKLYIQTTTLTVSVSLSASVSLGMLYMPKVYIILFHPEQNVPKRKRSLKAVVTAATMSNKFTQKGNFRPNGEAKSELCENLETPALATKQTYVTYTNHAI

In the case of `[2H]C([2H])([18F])Sc1cc(NC(=O)c2ccccn2)ccc1Cl` [[^18F]15, [^18F]-N-(4-chloro-3-((fluoromethyl-d2)thio)phenyl)-picolinamide], the accumulation in brain in series [1] (at 10 min after iv injection) is 0.41±0.18 % ID/g. In series [1] (at 20 min after iv injection), this compound displayed an accumulation in heart of 0.50±0.08 % ID/g, an accumulation in liver of 1.33±0.12 % ID/g and an accumulation in lungs of 0.58±0.17 % ID/g. The accumulation in kidneys in [1] (at 30 min after iv injection) is reported as 0.93±0.57 % ID/g. For the same compound, the “time of highest accumulation in the thalamus” value on mGluR4 [2] (after administration of the ligand) was “about 2 min”. Further, the “maximum average uptake in the thalamus” value on mGluR4 [2] (time interval 1–10 min after administration) is recorded as 1.77±0.26 % ID/cc.
With `[2H]C([2H])(F)Sc1cc(NC(=O)c2ccccn2)ccc1Cl` [Compound 15, N-(4-Chloro-3-((fluoromethyl-d2)thio)phenyl)picolinamide], the IC50 at mGluR4 [3] was 3.5 ± 0.5 nM. In [4] (rat, liver microsomes), the microsomal CLint amounted to 24.2 µL/min/mg. The compound further displayed a logD in series [5] of 3.82. Besides, the “The plasma stability: The intact ± SEM at 120 (min%)” value in series [6] was 84.5 ± 10.2%. Further, at mGluR4 [7] (at 3.0 μM), the “leftward shift of agonist (L-SOP) response curve” value stood at 7.5 fold. In addition, at mGluR4 [7] (read-out: Glu Max efficacy), the Emax at 3 µM stood at 98.3%. The “The solution stability: The intact ± SEM at 120 min” value in series [8] (pH = 5.0) is 87.1 ± 0.9%; in series [8] (pH = 7.4) it was 88.3 ± 1.9%; in series [8] (pH = 9.4), 84.3 ± 1.8%.
Turning to `COc1ccc([C@@H]2Sc3ccccc3N(CCN(C)C)C(=O)[C@@H]2OC(C)=O)cc1` [Diltiazem], in series [6], the “The plasma stability: The intact ± SEM at 120 (min%)” value is 49.0 ± 10.6%. Besides, the “The solution stability: The intact ± SEM at 120 min” value is 94.7 ± 1.4% in series [8] (pH = 5.0), 99.0 ± 5.7% in series [8] (pH = 7.4) and 69.8 ± 2.6% in series [8] (pH = 9.4).
With `CSc1cc(NC(=O)c2ccccn2)ccc1Cl` [Compound 13], at mGluR4 [3] (read-out: IC50±SE, mGluR4 transfected CHO cells, 2 nM [^3H]4, test compound 0.01 nM to 10 μM), the half-maximal inhibitory concentration (IC50) was found to be 3.5 ± 0.7 nM. The “The microsome stability Clint” value in series [4] (setting [10]) came to 54.8 μL/min /mg protein. Further, the “The microsome stability t1/2” value in [4] (setting [10]) came to 25.3 min. Also, the “The plasma stability: The intact ± SEM at 120 (min%)” value in series [6] is 91.5 ± 2.5%. The “The solution stability: The intact ± SEM at 120 min” value in [8] (pH = 5.0) stood at 85.9 ± 0.8%; in [8] (pH = 7.4) it was 87.9 ± 3.4%; in [8] (pH = 9.4), 89.3 ± 1.3%. The “blocking of [^18F]15 binding in striatum” value on mGluR4 [9] (blocking agent 1 mg/kg) is 18%; on mGluR4 [9] (blocking agent 2 mg/kg), 20%; on mGluR4 [9] (blocking agent 3 mg/kg) it was 28%. For the same compound, the “blocking of [^18F]15 binding in the whole brain” value on mGluR4 [9] (blocking agent 1, 2 or 3 mg/kg, 1 min before tracer) is listed as 22–25%.
Turning to `COc1cc(NC(=O)c2ccccn2)ccc1Cl` [Compound 4], in [6], the “The plasma stability: The intact ± SEM at 120 (min%)” value is reported as 98.2 ± 6.3%. Moreover, the “The solution stability: The intact ± SEM at 120 min” value in series [8] (pH = 5.0) is reported as 92.7 ± 3.1%; in series [8] (pH = 7.4), 97.3 ± 1.1%; in [8] (pH = 9.4), 89.1 ± 2.1%.
